Measured values reported in ChEMBL document CHEMBL4130635, “2,4-Diaminoquinazolines as Dual Toll-like Receptor (TLR) 7/8 Modulators for the Treatment of Hepatitis B Virus” (J Med Chem, 2018).
Calls of active or inactive are those of the source. The rule behind the calls is not given here.

How the values were obtained:
[1] = Tmax in Sprague-Dawley rat liver at 10 mg/kg, po; type: ADME, organism-based
[2] = Cmax in C57BL/6J mouse plasma at 3 mg/kg, po by LC-MS analysis; type: ADME, organism-based; design: dose 3 mg/kg, route oral
Method in brief: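 Healthy C57BL/6 mice, groups of 15, given a single oral dose (0.3, 1, 3, 10 or 30 mg/kg) in 20% HP-β-CD. Blood drawn at 0.5 h. Three mice per group sacrificed at 0.5, 1, 2, 4 or 7 h, and compound in plasma and liver measured by LC−MS. Values rounded to whole numbers.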

[3] = AUC (0 to last) in C57BL/6J mouse plasma at 30 mg/kg, po by LC-MS analysis; type: ADME, organism-based; design: dose 30 mg/kg, time 0 - last, route oral
Method in brief: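 Healthy C57BL/6 mice were dosed once by mouth at 0.3, 1, 3, 10 or 30 mg/kg in 20% HP-β-CD, in groups of 15 per dose. Three mice per group were sacrificed at 0.5, 1, 2, 4 or 7 h, and plasma and liver compound levels were measured by LC–MS. Values were rounded to whole numbers.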

Liver [4] = assay: Induction of IFNalpha levels in C57BL/6J mouse liver at 10 mg/kg, po by ELISA (reference value: 30 pg/g); type: functional
Liver [5] = assay: Upregulation of IP-10 mRNA expression levels in C57BL/6J mouse liver at 10 mg/kg, po by RT-qPCR analysis (reference value: 1); type: functional
Liver [6] = assay: Effect on cytokine profile in C57BL/6J mouse liver assessed as IL-12p70 levels at 30 mg/kg, po by multiplex assay (reference value: 5 pg/g); type: functional
Method in brief: (§1)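 Single oral gavage in 20% HP-β-CD to healthy C57BL/6 mice, groups of 15 at 0.3, 1, 3, 10 or 30 mg/kg. Three mice per group sacrificed at 0.5, 1, 2, 4 or 7 h. Plasma and liver cytokines by multiplex, maximum level reported, rounded to nearest multiple of 5.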

Liver [7] = assay: Effect on cytokine profile in C57BL/6J mouse liver assessed as IFNgamma levels at 1 mg/kg, po by multiplex assay; type: functional, organism-based; method in brief: as §1
Plasma [8] = assay: Proinflammatory activity in C57BL/6J mouse plasma assessed as IL-1beta levels at 30 mg/kg, po by multiplex assay (reference value: 60 pg/ml); type: functional
Plasma [9] = assay: Proinflammatory activity in C57BL/6J mouse plasma assessed as CXCL-1 levels at 0.3 mg/kg, po by multiplex assay (reference value: 230 pg/ml); type: functional
Plasma [10] = assay: Proinflammatory activity in C57BL/6J mouse plasma assessed as IL-6 levels at 3 mg/kg, po by multiplex assay (reference value: 505 pg/ml); type: functional
Liver [11] = assay: Proinflammatory activity in C57BL/6J mouse liver assessed as IL-6 levels at 3 mg/kg, po by multiplex assay (reference value: 10 pg/g); type: functional
Plasma [12] = assay: Proinflammatory activity in C57BL/6J mouse plasma assessed as TNFalpha levels at 10 mg/kg, po by multiplex assay (reference value: 70 pg/ml); type: functional
Cynomolgus monkey [13] = assay: Effect on cytokine profile in cynomolgus monkey plasma assessed as IL-15 levels at 30 mg/kg, po after 24 hrs by Luminex assay (reference value: 20 pg/ml); type: functional, Macaca fascicularis
Method in brief: (§2)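 Healthy cynomolgus monkeys given single oral doses of 1, 3, 9 and 30 mg/kg, with a 2-week wash-out planned between doses. Systemic cytokine levels in plasma were sampled at 0.5, 1, 2, 4, 9 and 24 h postdose.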

Cynomolgus monkey [14] = assay: Proinflammatory activity in cynomolgus monkey plasma assessed as TNFalpha levels at 30 mg/kg, po after 24 hrs by Luminex assay (reference value: 285 pg/ml); type: functional, Macaca fascicularis
Cynomolgus monkey [15] = assay: Proinflammatory activity in cynomolgus monkey plasma assessed as IL-6 levels at 1 mg/kg, po after 24 hrs by Luminex assay (reference value: 80 pg/ml); type: functional, Macaca fascicularis
Cynomolgus monkey [16] = assay: Proinflammatory activity in cynomolgus monkey plasma assessed as IL-8 levels at 9 mg/kg, po after 24 hrs by Luminex assay (reference value: 430 pg/ml); type: functional, Macaca fascicularis
Cynomolgus monkey [17] = assay: Activation of monocytes in cynomolgus monkey plasma assessed as upregulation of IL1Ra levels at 9 mg/kg, po after 24 hrs by Luminex assay (reference value: 320 pg/ml); type: functional, Macaca fascicularis
Cynomolgus monkey [18] = assay: Activation of monocytes in cynomolgus monkey plasma assessed as upregulation of MIP1 levels at 1 mg/kg, po after 24 hrs by Luminex assay (reference value: 37 pg/ml); type: functional, Macaca fascicularis
Cynomolgus monkey [19] = assay: Activation of monocytes in cynomolgus monkey plasma assessed as upregulation of MIP1 levels at 3 mg/kg, po after 24 hrs by Luminex assay (reference value: 37 pg/ml); type: functional, Macaca fascicularis
Cynomolgus monkey [20] = assay: Induction of G-CSF in cynomolgus monkey plasma at 30 mg/kg, po after 24 hrs by Luminex assay (reference value: 85 pg/ml); type: functional, Macaca fascicularis; method in brief: as §2
Cynomolgus monkey [21] = assay: Induction of ISG response in cynomolgus monkey plasma assessed as upregulation of Oas1b mRNA expression at 1 mg/kg, po after 24 hrs by Fluidigm RT-qPCR analysis (reference value: 1); type: functional, Macaca fascicularis
Method in brief: (§3)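 Cynomolgus monkeys, single oral doses of 1, 3, 9 and 30 mg/kg with a planned 2-week wash-out between doses. Systemic ISG (ISG15, Mx1, OAS1) mRNA was measured by Fluidigm RT-qPCR at 1, 2, 4, 8 and 24 h postdose.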

Cynomolgus monkey [22] = assay: Induction of ISG response in cynomolgus monkey plasma assessed as upregulation of Oas1b mRNA expression at 30 mg/kg, po after 24 hrs by Fluidigm RT-qPCR analysis (reference value: 1); type: functional, Macaca fascicularis; method in brief: as §3
Cynomolgus monkey [23] = assay: Toxicity in cynomolgus monkey assessed as change in body temperature up to 30 mg/kg, po; type: organism-based, Macaca fascicularis; settings: in vivo
[24] = biological target: T1, TLR7 and TLR8 (Homo sapiens) (UniProt Q9NYK1+Q9NR97); assay: Agonist activity at TLR7/8 in human PBMCs co-cultured with primary human hepatocytes infected with HBV genotype C for 12 days assessed as increase in TNFalpha levels up to 5 uM measured after 42 days
[25] = biological target: T1, TLR7 and TLR8 (Homo sapiens); assay: Agonist activity at TLR7/8 in human PBMCs co-cultured with primary human hepatocytes infected with HBV genotype C for 12 days assessed as increase in MIP-1alpha levels up to 5 uM measured after 42 days
[26] = biological target: T1, TLR7 and TLR8 (Homo sapiens); assay: Agonist activity at TLR7/8 in human PBMCs co-cultured with primary human hepatocytes infected with HBV genotype C for 12 days assessed as increase in IL-1Ra levels up to 5 uM measured after 42 days
[27] = biological target: T1, TLR7 and TLR8 (Homo sapiens); assay: Agonist activity at TLR7/8 in human PBMCs assessed as reduction in extracellular viral load in human hepatocytes infected with HBV genotype C for 12 days followed by exposure to conditioned supernatant from up to 5 uM compound treated PBMCs measured after 42 days; type: cell-based
Cytochrome P450 3A4 = Cytochrome P450 3A4 (Homo sapiens, UniProt P08684); assay: Induction of CYP3A4 (unknown origin); type: ADME
Cynomolgus monkey [28] = assay: Toxicity in cynomolgus monkey assessed as clinical observation changes up to 30 mg/kg, po; type: organism-based, Macaca fascicularis; settings: in vivo
[29] = Selectivity index, ratio of compound concentration causing induction of AST level in primary human hepatocytes infected with HBV genotype C for 12 days followed by exposure to conditioned supernatant from at 5 uM compound treated PBMCs measured after 42 days to Agonist activity at human TLR7 expressed in HEK293 cells

T1 sequence (Q9NR97 whole entry, looked up): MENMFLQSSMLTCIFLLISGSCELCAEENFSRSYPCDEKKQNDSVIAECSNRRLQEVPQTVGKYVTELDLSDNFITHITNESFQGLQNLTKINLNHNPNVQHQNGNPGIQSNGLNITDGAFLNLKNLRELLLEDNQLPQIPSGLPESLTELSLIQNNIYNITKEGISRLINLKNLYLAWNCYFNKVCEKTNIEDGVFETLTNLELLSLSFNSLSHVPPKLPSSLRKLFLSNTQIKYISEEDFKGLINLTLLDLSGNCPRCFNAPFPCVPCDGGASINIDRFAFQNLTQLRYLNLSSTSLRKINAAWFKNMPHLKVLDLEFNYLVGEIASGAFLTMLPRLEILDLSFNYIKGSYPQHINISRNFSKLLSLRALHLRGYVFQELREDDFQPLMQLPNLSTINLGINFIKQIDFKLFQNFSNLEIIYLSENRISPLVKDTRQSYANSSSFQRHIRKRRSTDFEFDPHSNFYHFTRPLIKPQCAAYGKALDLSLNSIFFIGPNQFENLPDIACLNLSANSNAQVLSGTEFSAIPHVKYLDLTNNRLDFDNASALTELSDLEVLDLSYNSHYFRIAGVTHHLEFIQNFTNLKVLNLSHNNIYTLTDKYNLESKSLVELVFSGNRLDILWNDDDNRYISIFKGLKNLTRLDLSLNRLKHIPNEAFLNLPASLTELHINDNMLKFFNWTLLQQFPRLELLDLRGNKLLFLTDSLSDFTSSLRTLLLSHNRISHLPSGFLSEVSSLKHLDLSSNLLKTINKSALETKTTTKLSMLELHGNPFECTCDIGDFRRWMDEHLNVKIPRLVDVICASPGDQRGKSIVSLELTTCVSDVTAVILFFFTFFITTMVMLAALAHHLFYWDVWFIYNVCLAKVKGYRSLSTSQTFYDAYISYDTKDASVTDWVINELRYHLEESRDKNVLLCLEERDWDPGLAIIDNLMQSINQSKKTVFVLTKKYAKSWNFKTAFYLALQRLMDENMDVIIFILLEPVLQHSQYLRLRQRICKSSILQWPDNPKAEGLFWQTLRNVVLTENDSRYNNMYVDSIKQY
T1 sequence (Q9NYK1 whole entry, looked up): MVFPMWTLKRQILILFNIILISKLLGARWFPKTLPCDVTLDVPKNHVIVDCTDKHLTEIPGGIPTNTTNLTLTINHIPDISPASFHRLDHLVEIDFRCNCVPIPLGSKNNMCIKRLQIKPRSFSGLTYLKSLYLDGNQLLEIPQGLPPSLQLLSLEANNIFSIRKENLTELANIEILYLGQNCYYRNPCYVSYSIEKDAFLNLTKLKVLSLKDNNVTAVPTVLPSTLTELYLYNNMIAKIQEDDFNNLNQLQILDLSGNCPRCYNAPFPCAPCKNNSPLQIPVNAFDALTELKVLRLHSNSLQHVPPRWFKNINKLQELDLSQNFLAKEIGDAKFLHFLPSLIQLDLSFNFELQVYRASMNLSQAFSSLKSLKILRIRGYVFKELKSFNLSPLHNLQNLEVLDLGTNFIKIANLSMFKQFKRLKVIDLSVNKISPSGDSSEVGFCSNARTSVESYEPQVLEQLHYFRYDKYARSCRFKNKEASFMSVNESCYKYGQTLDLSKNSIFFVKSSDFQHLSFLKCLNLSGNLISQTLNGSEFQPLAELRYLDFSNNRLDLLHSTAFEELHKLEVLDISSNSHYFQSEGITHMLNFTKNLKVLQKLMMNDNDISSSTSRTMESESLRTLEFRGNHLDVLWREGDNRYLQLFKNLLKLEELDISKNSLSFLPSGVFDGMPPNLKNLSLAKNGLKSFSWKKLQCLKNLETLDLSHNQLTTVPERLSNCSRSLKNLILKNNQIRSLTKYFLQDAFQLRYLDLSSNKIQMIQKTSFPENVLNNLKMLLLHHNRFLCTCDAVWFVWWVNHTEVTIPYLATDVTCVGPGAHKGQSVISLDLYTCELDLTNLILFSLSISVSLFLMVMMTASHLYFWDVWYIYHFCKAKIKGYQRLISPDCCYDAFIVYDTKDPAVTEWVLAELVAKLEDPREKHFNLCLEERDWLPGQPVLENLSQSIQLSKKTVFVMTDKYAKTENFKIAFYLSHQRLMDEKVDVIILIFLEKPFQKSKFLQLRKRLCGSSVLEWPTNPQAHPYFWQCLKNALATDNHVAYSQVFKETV
Cytochrome P450 3A4, sequence (P08684 whole entry): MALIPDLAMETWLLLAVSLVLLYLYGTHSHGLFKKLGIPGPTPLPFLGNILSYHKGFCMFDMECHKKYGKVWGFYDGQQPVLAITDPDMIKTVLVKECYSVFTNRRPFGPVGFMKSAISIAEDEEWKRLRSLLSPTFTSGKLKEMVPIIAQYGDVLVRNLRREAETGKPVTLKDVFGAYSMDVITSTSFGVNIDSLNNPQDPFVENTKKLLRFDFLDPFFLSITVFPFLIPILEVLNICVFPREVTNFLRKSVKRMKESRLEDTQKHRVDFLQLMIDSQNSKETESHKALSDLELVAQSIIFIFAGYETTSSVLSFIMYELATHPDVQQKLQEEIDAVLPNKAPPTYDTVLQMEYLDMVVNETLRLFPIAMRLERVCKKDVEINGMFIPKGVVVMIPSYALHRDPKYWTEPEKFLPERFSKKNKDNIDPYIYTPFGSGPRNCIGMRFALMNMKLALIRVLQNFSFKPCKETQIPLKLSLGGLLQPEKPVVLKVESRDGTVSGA

Question: Which Tmax [1] does the source give for `CCC[C@@H](CCO)Nc1nc(N)nc2c(F)cccc12` here?
Answer: 30 min

Question: What about the Cmax [2] of the same compound?
Answer: 0.022 µg/mL

Question: What about the AUC(0-t) [3] of the same compound?
Answer: 0.679 µg·h/mL

Question: And the Activity (Liver [4])?
Answer: 1365 pg/g

Question: What about the “fold change (FC)” value (Liver [5]) of the same compound?
Answer: 800

Question: What about the Activity (Liver [6]) of the same compound?
Answer: 2340 pg/g

Question: And the Activity (Liver [7])?
Answer: Below limit of detection

Question: What about the Activity (Plasma [8]) of the same compound?
Answer: 70 pg/mL

Question: And the Activity (Plasma [9])?
Answer: 2180 pg/mL

Question: What about the Activity (Plasma [10]) of the same compound?
Answer: 4970 pg/mL

Question: What about the Activity (Liver [11]) of the same compound?
Answer: 3225 pg/g

Question: And the Activity (Plasma [12])?
Answer: >10000 pg/mL

Question: And the Activity (Cynomolgus monkey [13])?
Answer: 85 pg/mL

Question: What about the Activity (Cynomolgus monkey [14]) of the same compound?
Answer: 2990 pg/mL

Question: And the Activity (Cynomolgus monkey [15])?
Answer: 75 pg/mL

Question: And the Activity (Cynomolgus monkey [16])?
Answer: 1640 pg/mL

Question: And the Activity (Cynomolgus monkey [17])?
Answer: 2455 pg/mL

Question: What about the Activity (Cynomolgus monkey [18]) of the same compound?
Answer: 44 pg/mL

Question: What about the Activity (Cynomolgus monkey [19]) of the same compound?
Answer: 85 pg/mL

Question: And the Activity (Cynomolgus monkey [20])?
Answer: 1135 pg/mL

Question: What about the “fold change (FC)” value (Cynomolgus monkey [21]) of the same compound?
Answer: 180

Question: And the “fold change (FC)” value (Cynomolgus monkey [22])?
Answer: 235

Question: What about the Activity (Cynomolgus monkey [23]) of the same compound?
Answer: Non-Toxic

Question: And the Activity [24]?
Answer: Active

Question: And the Activity [25]?
Answer: Active

Question: And the Activity [26]?
Answer: Active

Question: And the Activity [27]?
Answer: Active

Question: And the Activity (Cytochrome P450 3A4)?
Answer: Not Active

Question: What about the Activity (Cynomolgus monkey [28]) of the same compound?
Answer: Non-Toxic

Question: And the Ratio [29]?
Answer: 25
